One assay concerns Vero kidney cells. As to the kind of experiment: Cytotoxicity, WST-8 cell viability, non-cancer kidney cells. Type of assay: cell-based. The following applies: read-out: Kidney cells IC50 Vero; 48 h incubation, mean ± SD (n = 3). In a few lines:
(§1)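 Cells were seeded at 10,000 cells/well and grown for 24 h. Test compounds were dissolved in DMSO, diluted in medium and added at 80, 40, 20 and 10 µM. Cells were then incubated for 48 h. Viability was read with WST-8 plus 1-methoxy PMS as formazan absorbance at 450 nm. Controls were doxorubicin (positive) and 0.25% DMSO (vehicle). IC50 came from concentration-response curves, mean ± SD (n = 3).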
On the technique in general: Formazan colour is commonly taken as a measure of viable cells.

The next assay has as its target T1, drHDAC10 (Danio rerio, UniProt F1QCV2).
T1 sequence (F1QCV2 1-675): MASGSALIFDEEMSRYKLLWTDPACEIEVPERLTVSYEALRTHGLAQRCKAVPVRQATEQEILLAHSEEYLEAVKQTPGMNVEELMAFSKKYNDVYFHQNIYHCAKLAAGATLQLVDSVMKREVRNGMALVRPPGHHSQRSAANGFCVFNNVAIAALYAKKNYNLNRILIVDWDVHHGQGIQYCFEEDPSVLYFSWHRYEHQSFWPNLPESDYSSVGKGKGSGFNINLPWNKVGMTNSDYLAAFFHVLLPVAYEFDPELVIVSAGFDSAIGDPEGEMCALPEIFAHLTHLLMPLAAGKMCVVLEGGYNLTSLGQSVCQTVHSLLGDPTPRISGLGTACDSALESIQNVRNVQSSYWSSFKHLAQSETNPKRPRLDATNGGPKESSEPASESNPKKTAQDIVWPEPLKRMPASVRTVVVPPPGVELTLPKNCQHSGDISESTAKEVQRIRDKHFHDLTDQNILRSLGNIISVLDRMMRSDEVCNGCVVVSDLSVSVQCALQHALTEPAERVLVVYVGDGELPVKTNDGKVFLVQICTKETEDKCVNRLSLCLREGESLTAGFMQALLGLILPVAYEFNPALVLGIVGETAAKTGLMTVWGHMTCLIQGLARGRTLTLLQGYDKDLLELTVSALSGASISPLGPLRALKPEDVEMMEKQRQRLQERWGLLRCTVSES
In words: Enzymatic in vitro HDAC10 inhibition assay. Type of assay: biochemical, zebrafish. In a few lines:
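Recombinant wild-type drHDAC10 (5 nM final) was preincubated 5 min with test compound at various concentrations in 20 mM HEPES pH 7.4 with 0.5 mg/mL BSA. The reaction was started with 50 µM Ac-spermidine-AMC and incubated 25 min at 25 °C. A stop solution containing 16 mM NDA derivatized the released primary amine. Fluorescence was read at λex 330 nm and λem 390 nm.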

In a further assay the test system is LLC-PK1 kidney cells. In words: Cytotoxicity, WST-8 cell viability, non-cancer kidney cells. Format: cell-based. The following applies: read-out: Kidney cells IC50 LLC-PK1; 48 h incubation, mean ± SD (n = 3). The essentials: as §1
The test system of assay [1] is SK-OV-3 (ovarian carcinoma). As to the kind of experiment: Cytotoxicity, WST-8 cell viability. Format: cell-based, human. Conditions: read-out: Cancer cell lines IC50 SK-OV-3; 48 h incubation, mean ± SD (n = 3). The essentials: as §1
In another assay the target is hHDAC1 (Homo sapiens, UniProt Q13547). In words: biochemical. Type of assay: biochemical.
Sequence of hHDAC1 (Q13547 whole entry): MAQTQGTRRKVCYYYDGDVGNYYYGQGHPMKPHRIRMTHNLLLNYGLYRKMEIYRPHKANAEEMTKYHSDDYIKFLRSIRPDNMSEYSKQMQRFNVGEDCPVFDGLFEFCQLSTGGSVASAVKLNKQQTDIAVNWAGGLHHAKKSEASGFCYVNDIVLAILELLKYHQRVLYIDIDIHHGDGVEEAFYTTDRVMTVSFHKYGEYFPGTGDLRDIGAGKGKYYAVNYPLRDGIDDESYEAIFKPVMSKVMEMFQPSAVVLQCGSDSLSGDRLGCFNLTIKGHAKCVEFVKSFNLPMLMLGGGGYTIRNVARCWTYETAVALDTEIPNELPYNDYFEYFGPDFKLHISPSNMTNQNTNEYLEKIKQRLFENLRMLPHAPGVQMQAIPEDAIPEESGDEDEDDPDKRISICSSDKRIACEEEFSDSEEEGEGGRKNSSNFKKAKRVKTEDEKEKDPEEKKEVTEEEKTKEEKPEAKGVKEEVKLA
The next assay relates to SK-MEL (melanoma). In words: Cytotoxicity, WST-8 cell viability. The following applies: read-out: Cancer cell lines IC50 SK-MEL; 48 h incubation, mean ± SD (n = 3). Format: cell-based, human. In a few lines:
as §1

A further assay concerns the target T2, hHDAC8 (Homo sapiens, UniProt Q9BY41).
T2 sequence (Q9BY41 1-377): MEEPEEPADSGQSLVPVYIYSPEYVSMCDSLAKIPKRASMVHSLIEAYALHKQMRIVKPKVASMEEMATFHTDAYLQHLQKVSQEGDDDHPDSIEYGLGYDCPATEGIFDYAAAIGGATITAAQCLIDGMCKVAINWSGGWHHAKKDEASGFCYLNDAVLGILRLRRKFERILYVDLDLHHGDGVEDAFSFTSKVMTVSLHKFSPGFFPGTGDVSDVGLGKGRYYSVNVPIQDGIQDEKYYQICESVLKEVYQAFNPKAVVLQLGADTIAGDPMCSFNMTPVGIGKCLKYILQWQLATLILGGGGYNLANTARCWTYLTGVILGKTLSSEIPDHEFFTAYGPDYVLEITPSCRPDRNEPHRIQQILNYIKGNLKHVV
As to the kind of experiment: biochemical. Format: biochemical.

Another assay addresses T3, hHDAC6 (Homo sapiens, UniProt Q9UBN7).
T3 sequence (Q9UBN7 1-1215): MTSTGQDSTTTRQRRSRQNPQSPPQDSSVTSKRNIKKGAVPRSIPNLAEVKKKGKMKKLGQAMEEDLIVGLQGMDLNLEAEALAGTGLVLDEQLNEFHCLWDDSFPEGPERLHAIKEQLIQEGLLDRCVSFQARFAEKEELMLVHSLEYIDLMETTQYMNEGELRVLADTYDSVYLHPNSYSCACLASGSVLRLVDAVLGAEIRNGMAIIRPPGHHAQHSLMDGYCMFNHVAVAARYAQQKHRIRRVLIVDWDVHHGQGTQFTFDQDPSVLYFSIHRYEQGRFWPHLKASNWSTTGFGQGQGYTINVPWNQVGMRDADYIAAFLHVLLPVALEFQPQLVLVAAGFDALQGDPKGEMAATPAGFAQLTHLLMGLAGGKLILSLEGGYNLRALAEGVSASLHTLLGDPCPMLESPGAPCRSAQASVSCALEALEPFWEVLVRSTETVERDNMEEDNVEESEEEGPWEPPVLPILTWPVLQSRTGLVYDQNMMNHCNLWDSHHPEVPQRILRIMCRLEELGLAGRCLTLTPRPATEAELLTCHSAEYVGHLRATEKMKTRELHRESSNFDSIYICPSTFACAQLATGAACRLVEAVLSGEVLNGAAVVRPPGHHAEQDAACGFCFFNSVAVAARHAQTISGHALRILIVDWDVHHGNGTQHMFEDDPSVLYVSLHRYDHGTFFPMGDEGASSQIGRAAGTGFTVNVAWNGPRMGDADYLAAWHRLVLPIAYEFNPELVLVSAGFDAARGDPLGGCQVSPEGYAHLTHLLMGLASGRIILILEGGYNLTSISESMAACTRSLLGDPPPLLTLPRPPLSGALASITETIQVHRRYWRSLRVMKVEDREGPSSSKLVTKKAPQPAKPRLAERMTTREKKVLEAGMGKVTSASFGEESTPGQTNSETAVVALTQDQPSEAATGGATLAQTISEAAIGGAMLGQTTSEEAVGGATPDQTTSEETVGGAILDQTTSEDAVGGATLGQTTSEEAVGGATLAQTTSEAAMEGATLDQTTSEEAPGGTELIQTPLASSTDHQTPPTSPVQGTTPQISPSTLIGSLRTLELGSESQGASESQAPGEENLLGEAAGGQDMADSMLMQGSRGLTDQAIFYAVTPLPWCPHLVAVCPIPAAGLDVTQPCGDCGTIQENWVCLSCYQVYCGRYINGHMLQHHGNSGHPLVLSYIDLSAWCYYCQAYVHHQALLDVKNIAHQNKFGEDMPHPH
In words: biochemical. Conditions: read-out: hHDAC6 IC50; recombinant human HDAC6.

In the next assay the test system is KB (epidermal carcinoma). In words: Cytotoxicity, WST-8 cell viability. Format: cell-based, human. Conditions: read-out: Cancer cell lines IC50 KB; 48 h incubation, mean ± SD (n = 3). The essentials:
as §1

The test system of assay [2] is BT-549 (breast carcinoma). In words: Cytotoxicity, WST-8 cell viability. Conditions: read-out: Cancer cell lines IC50 BT-549; 48 h incubation, mean ± SD (n = 3). Type of assay: cell-based, human. In a few lines:
as §1

The term IC50 denotes the concentration that inhibits the measured activity by half.

On to `Cc1ccc(S(=O)(=O)n2cc(CNCc3ccc(C(=O)NO)cc3)c3ccccc32)cc1` [Compound 2c, N-hydroxy-4-((((1-tosyl-1H-indol-3-yl)methyl)amino)methyl) benzamide], for which the IC50 stood at 21.4 ± 1.27 µM with Vero kidney cells; 0.0045 ± 0.0003 µM on drHDAC10 (read-out: IC50 drHDAC10 ± SD, zebrafish HDAC10, recombinant wild type); 16.6 ± 3.93 µM in the assay on LLC-PK1 kidney cells; 21.4 ± 1.89 µM in assay [1]; 15.1 ± 0.94 µM with SK-MEL (melanoma); 0.051 ± 0.005 µM on hHDAC6. Besides, the figures for the IC50 (in the assay on KB (epidermal carcinoma); in assay [2]) were 20.2 ± 0.32 µM and 16.5 ± 0.32 µM, respectively. Further, the “reduction in HDAC10 inhibitory activity compared to compound 2a” value on drHDAC10 (tosyl analogue vs compound 2a) was approximately 10 fold. For the same compound, the “hHDAC1 % @1 µM” value at hHDAC1 (inhibitor at 1 µM) stood at 22.2%. Also, the “hHDAC1 % @10 µM” value on hHDAC1 (inhibitor at 10 µM) was found to be 72.8%. Also, at hHDAC8 (inhibitor at 1 µM), the “hHDAC8 % @1 µM” value is on record as 65.1%. Moreover, the “hHDAC8 % @10 µM” value at hHDAC8 (inhibitor at 10 µM) amounted to 97.3%.

Source of the values: article PMC12475083 (Scientific Reports, 2025).
